We go through one molecule from ChEMBL document CHEMBL1156469 (2007).

Active and inactive are the calls of the source. The calls are words filed in the database; no cut-off is given here.

The subject of assay [1] is Rattus norvegicus. Put plainly: Antiapoptotic activity against osteoblasts in ovariectomized Wistar rat at 10 mg/kg after 10 weeks. The format is functional, organism-based. Further details: dose 10 mg/kg. Summed up:
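After 10 weeks, lumbar vertebrae were removed. Apoptotic osteoblasts were detected by TUNEL staining (Klenow FragEL) in undecalcified, plastic-embedded sections. Values are means ± S.D.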

Assay [2] has as its system MDA-MB-231. Put plainly: Reduction in anchorage-independent colony formation of human MDA-MB-231 cells at 1 uM by soft agar colony forming assay. It counts as functional, cell-based. Summed up: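 Seeded in 0.35% noble agar in DMEM/10% FBS over a 0.7% agar bed. Colonies of at least 50 μm counted after 3 weeks under a dissecting microscope, six replicates per treatment. Three separate experiments.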

In assay [3] the target is T1, Alkaline phosphatase (Mus musculus) (UniProt Q9EQ79).
T1 sequence (whole entry): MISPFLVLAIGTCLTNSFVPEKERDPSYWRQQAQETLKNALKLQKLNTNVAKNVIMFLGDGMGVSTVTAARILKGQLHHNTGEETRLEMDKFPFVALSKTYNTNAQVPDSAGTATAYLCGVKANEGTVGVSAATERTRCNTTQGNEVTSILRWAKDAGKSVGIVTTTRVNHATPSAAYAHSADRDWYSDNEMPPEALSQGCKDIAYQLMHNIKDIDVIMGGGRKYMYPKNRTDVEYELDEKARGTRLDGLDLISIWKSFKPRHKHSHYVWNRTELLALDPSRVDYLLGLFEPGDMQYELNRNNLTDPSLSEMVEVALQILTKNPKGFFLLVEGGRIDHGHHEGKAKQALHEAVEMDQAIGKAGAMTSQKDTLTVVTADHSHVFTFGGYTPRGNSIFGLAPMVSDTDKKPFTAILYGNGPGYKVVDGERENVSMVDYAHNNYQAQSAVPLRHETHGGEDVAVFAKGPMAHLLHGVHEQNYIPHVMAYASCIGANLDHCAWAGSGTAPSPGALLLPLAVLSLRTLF
Put plainly: Inhibition of induction of ALP activity in mouse MC3T3-E1 cells at 1 uM after 48 hrs in presence of BMP2-specific neutralizing antibody. It counts as cell-based.

A short description of assay [4]: Effect on colony stimulating factor 2 gene expression in rat primary osteoblast cells assessed as expression ratio of treated to untreated control by microarray analysis. It counts as functional.
The subject of assay [5] is Osteoblast. The assay can be described thus: Effect on procollagen 3 alpha 1 gene expression in rat primary osteoblast cells assessed as expression ratio of treated to untreated control by microarray analysis. It counts as functional. Summed up: (§1)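 Resveratrol-treated and vehicle-treated primary osteoblasts were profiled on a mouse osteogenesis-focused cDNA array (GEArray Q series) built to track gene expression during osteogenic differentiation. Each gene's signal in treated cells was expressed as a ratio to untreated control.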

Assay [6] in a line: Reversal of increase in BMP2 expression in mouse MC3T3-E1 cells expressing pBMP2/mERE mutant at 1 uM after 4 hrs by luciferase method. It counts as functional, cell-based.
The test system of assay [7] is Osteoblast. Put plainly: Effect on runt related transcription factor 2 gene expression in rat primary osteoblast cells assessed as expression ratio of treated to untreated control by microarray analysis. It counts as functional. Summed up:
as §1

Assay [8] deals with MG-63. Put plainly: Increase in osteocalcin levels in human MG63 cells at 1 uM after 72 hrs by ELISA. It counts as functional, cell-based. Summed up:
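Cells treated with 1 μm for 72 h; osteocalcin or osteopontin in culture medium by sandwich ELISA, HRP-streptavidin/TMB, 450 nm; percent change versus untreated control.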
A general note: ELISA stands for enzyme-linked immunosorbent assay.

For assay [9], the system named is Osteoblast. The assay can be described thus: Inhibition of antiapoptotic activity in rat primary osteoblast cells at 1 uM after 48 hrs in presence of BMP2-specific neutralizing antibody. The format is functional, cell-based.
The test system of assay [10] is MC3T3-E1. Put plainly: Increase in osteopontin mRNA levels in mouse MC3T3-E1 cells at 1 uM after 72 hrs by RT-PCR. The format is functional, cell-based. In outline: (§2)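 Cells treated with 1 μm for 72 h; osteocalcin and osteopontin mRNA by RT-PCR, 30 cycles (95/52/72 °C, 1 min each), ethidium bromide–stained agarose gels; repeated at least twice from at least two cDNA preparations.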

The test system of assay [11] is Osteoblast. The assay can be described thus: Effect on bone morphogenetic protein receptor 1B gene expression in rat primary osteoblast cells assessed as expression ratio of treated to untreated control by microarray analysis. The format is functional.
Assay [12] deals with Osteoblast. The assay can be described thus: Inhibition of TNF-alpha-induced apoptosis in rat primary osteoblast cells after 24 hrs by flow cytometry. The format is functional, cell-based. In outline:
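Cells washed in PBS, held 30 min in 0.5% Triton X-100/PBS/0.05% RNase A, then propidium iodide (50 μg/ml) added and kept on ice 15–30 min. Apoptosis is the hypodiploid fraction below the G0/G1 peak, by flow cytometry. Run in triplicate and repeated on three occasions.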
(Flow cytometry measures light scatter and fluorescence of single cells or particles in a stream.)

A short description of assay [13]: Reversal of induction of BMP2 expression in mouse MC3T3-E1 cells at 1 uM by Western blot in presence of short interfering ERalpha-RNA. It counts as functional, cell-based. (In general: Immunoblotting shows a protein as a band on a membrane.)
For assay [14], the target named is Alkaline phosphatase (Rattus norvegicus) (UniProt Q9JKS8). Put plainly: Inhibition of induction of ALP activity in rat primary osteoblast cells at 1 uM after 48 hrs in presence of BMP2-specific neutralizing antibody. The format is cell-based.
Assay [15] relates to MC3T3-E1. The assay can be described thus: Increase in osteocalcin mRNA levels in mouse MC3T3-E1 cells at 1 uM after 72 hrs by RT-PCR. It counts as functional, cell-based. In outline: as §2
Assay [16] relates to Osteoblast. The assay can be described thus: Effect on procollagen 6 alpha 1 gene expression in rat primary osteoblast cells assessed as expression ratio of treated to untreated control by microarray analysis. The format is functional. In outline:
as §1

Assay [17] in a line: Reversal of increase in pBMP2 expression in rat primary osteoblast cells at 1 uM by luciferase method in presence of PP2. The format is functional, cell-based.
Assay [18] has as its system Osteoblast. The assay can be described thus: Increase in bone morphogenetic protein 2 gene expression in rat primary osteoblast cells assessed as expression ratio of treated to untreated control by microarray analysis. The format is functional. In outline:
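GEArray Q series Mouse Osteogenesis cDNA array profiling osteogenic-differentiation genes in treated versus vehicle-treated primary osteoblasts.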

Assay [19] in a line: Reversal of increase in pBMP2 expression in mouse MC3T3-E1 cells at 1 uM by luciferase method in presence of PP2. It counts as functional, cell-based. Summed up:
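BMP-2 promoter activity measured by dual-luciferase assay and expressed relative to the untreated vector control.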

For assay [20], the system named is Osteoblast. Put plainly: Effect on procollagen 1 alpha 1 gene expression in rat primary osteoblast cells assessed as expression ratio of treated to untreated control by microarray analysis. The format is functional. Summed up: as §1
Assay [21] relates to Osteoblast. The assay can be described thus: Increase in BMP2 levels in rat primary osteoblast cells at 1 uM after 48 hrs by ELISA. It counts as functional, cell-based. Summed up: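 Culture medium collected after 48 h treatment at indicated concentrations; BMP-2 sandwich ELISA, 2 h room temperature incubation, HRP-streptavidin with TMB, absorbance at 450 nm; expressed as percent change versus untreated control.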

Assay [22] relates to Rattus norvegicus. Put plainly: Increase in bone mineral density in ovariectomized Wistar rat dosed orally after 10 weeks. It counts as functional, organism-based. In outline: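 Female Wistar rats sham-operated or ovariectomized, fed compound orally every 2 days at indicated doses; femur/tibia BMD by DEXA under ketamine (87 mg/kg)/xylazine (13 mg/kg) anesthesia and serum ALP measured 10 weeks after surgery; n = 8/group, means ± S.D.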

In assay [23] the test system is Osteoblast. The assay can be described thus: Effect on procollagen 4 alpha 6 gene expression in rat primary osteoblast cells assessed as expression ratio of treated to untreated control by microarray analysis. It counts as functional. In outline: as §1
In assay [24] the test system is Osteoblast. Put plainly: Inhibition of antiapoptotic activity in rat primary osteoblast cells at 1 uM after 48 hrs in presence of noggin. It counts as functional, cell-based.

Chain of Alkaline phosphatase (Rattus norvegicus) (Q9JKS8 as listed by the source): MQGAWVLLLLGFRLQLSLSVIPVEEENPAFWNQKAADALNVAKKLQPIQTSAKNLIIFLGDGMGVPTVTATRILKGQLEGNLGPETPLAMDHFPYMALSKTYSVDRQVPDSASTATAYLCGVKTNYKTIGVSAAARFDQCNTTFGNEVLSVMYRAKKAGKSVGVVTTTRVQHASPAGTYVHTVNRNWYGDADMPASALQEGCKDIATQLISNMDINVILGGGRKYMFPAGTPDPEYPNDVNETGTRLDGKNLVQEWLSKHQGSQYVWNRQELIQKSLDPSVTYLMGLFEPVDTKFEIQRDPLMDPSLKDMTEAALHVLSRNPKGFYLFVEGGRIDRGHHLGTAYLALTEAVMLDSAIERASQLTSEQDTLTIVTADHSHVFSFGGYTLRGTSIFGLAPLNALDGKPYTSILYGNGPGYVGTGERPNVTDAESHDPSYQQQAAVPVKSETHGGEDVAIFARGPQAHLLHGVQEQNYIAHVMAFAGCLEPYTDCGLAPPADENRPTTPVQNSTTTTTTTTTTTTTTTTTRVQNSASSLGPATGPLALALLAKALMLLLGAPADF

On to `Oc1ccc(/C=C/c2cc(O)cc(O)c2)cc1` [RESVERATROL], for which the outcome in assay [1], in assay [2], in assay [3], in assay [8], in [9] and in assay [10] was Active. The result in assay [12], in assay [13], in [14], in assay [15], in assay [17] and in assay [19] was Active. Further, in assay [24], the outcome was Active. The Ratio in [4] was 0.35; in [5] it was 4.41; in assay [7] it was 3.26; in assay [11], 2.63; in [16], 2.35; in assay [18] it was 12.75. Also, the Ratio in assay [20] is reported as 9.67; in assay [23], 3.689. Moreover, the Activity was 80% in assay [6], “Dose-dependent effect” in assay [21] and “Dose-dependent effect” in assay [22].
